We go through 31 molecules from ChEMBL document CHEMBL4052833, “Design, Synthesis, and Biological Activity of New N-(Phenylmethyl)-benzoxazol-2-thiones as Macrophage Migration Inhibitory Factor (MIF) Antagonists: Efficacies in Experimental Pulmonary Hypertension” (J Med Chem, 2018).

The term inhibition denotes the share of the control response that was lost under treatment. A word on the Ki: it is a measure of affinity in units of concentration, obtained from inhibition or displacement. By EC50 is commonly meant the concentration that produces a half-maximal response. By solubility is commonly meant the concentration that dissolves in the medium under given conditions.

Series [1] relates to DU-145. In words: Inhibition of cell survival in MIF dependent human DU145 cells at 100 uM after 24 hrs by MTT assay. Format: functional. The following applies: for inhibition at 100 µM: DU-145, 24 h. Summed up: (§1)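 DU-145 (RPMI) or iPAH endothelial cells (MCDB131) grown 24 h with 10% FCS, washed, then exposed 24 h serum-free to 10, 50 or 100 µM compound. MTT 5 mg/mL added for 6 h, medium removed, DMSO added, absorbance read at 590 nm.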
(In general: Tetrazolium assays rely on reduction of a dye to a coloured formazan, in cell work by metabolically active cells.)

The target of series [2] is T1, Macrophage migration inhibitory factor (Homo sapiens, UniProt P14174).
T1 sequence (P14174 whole entry): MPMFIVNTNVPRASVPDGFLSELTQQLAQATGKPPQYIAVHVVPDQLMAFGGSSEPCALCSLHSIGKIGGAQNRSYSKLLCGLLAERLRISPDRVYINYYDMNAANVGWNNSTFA
Kind of series: Inhibition of recombinant human MIF tautomerase activity using 4-HPP as substrate preincubated for 15 mins followed by substrate addition measured after 360 secs. The essentials: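 Recombinant human MIF (100 nM) preincubated 15 min with 8 inhibitor concentrations, 0–10 µM; 4-HPP substrate, pre-equilibrated overnight at 4°C in 50 mM ammonium acetate, added in 0.435 M boric acid pH 6.6 at room temperature. Absorbance increase at 305 nm followed over 0–360 s; Ki determined; at least 3 independent replicates.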

The subject of series [3] is DU-145. In words: Induction of apoptosis in human DU145 cells assessed as viable cells at 100 uM by Annexin V-FITC-staining based FACS analysis (reference value: 94.9%). Format: functional. The note with it: read-out: Activity. (A flow cytometer gives signals particle by particle.)
The test system of series [4] is DU-145. Kind of series: Inhibition of cell survival in MIF dependent human DU145 cells after 24 hrs by MTT assay. Format: functional, cell-based. The following applies: DU-145, 24 h. Summed up: as §1
The subject of series [5] is DU-145. Kind of series: Induction of apoptosis in human DU145 cells assessed as increase in caspase 3/7 activity after 24 hrs by fluorescence based assay. Format: functional, cell-based. Summed up:
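DU-145 cells exposed to increasing doses for 24 h; caspase-3/7 activity measured by fluorogenic Apo-ONE read-out.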

Series [6] deals with DU-145. Kind of series: Induction of apoptosis in human DU145 cells assessed as early apoptotic cells at 100 uM by Annexin V-FITC-staining based FACS analysis (reference value: 2.5%). Format: functional.
In series [7] the test system is DU-145. In words: Induction of apoptosis in human DU145 cells assessed as late apoptotic cells at 100 uM by Annexin V-FITC-staining based FACS analysis (reference value: 2.34%). Format: functional.
In series [8] the test system is DU-145. In words: Induction of apoptosis in human DU145 cells assessed as necrotic cells at 100 uM by Annexin V-FITC-staining based FACS analysis (reference value: 0.22%). Format: functional.
The test system of series [9] is DU-145. In words: Induction of apoptosis in human DU145 cells at 100 uM by TUNEL assay. Format: functional, cell-based.
Series [10] addresses T2, Macrophage migration inhibitory factor (Homo sapiens) (UniProt P14174).
T2 sequence (whole entry): T1 sequence (P14174 whole entry)
Kind of series: Inhibition of recombinant human MIF-induced ERK phosphorylation in idiopathic pulmonary arterial hypertension patient derived primary pulmonary endothelial cells by Western blot analysis. Summed up:
(§2)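 iPAH-derived pulmonary endothelial cells stimulated with 50 ng/mL recombinant MIF (endotoxin <0.07 EU/µg) with increasing antagonist doses; lysed and sonicated in RIPA with protease/phosphatase inhibitors, 30 µg protein immunoblotted for pAKT/AKT and pERK1/2/ERK.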
On the technique in general: Immunoblotting shows a protein as a band on a membrane.

The target in series [11] is T2, Macrophage migration inhibitory factor (Homo sapiens). In words: Inhibition of recombinant human MIF-induced AKT phosphorylation in idiopathic pulmonary arterial hypertension patient derived primary pulmonary endothelial cells by Western blot analysis. Summed up: as §2
Series [12] deals with Rattus norvegicus. Kind of series: Anti-hypertensive activity in MCT-induced pulmonary hypertension Wistar rat model at 30 mg/kg/day administered via oral gavage for 2 weeks starting from 2 weeks post MCT challenge. Format: functional, organism-based. Summed up: (§3)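 Young male Wistar rats (100 g) given single subcutaneous monocrotaline 60 mg/kg; from 2 weeks later, dosed daily by gavage for 2 weeks at 30 mg.kg.day-1 in 33% DMSO in propylene glycol:saline (68:32), or vehicle alone. Under isoflurane, jugular catheter advanced into pulmonary artery for pressure; cardiac output by thermodilution; RV hypertrophy as Fulton index.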

The test system of series [13] is Rattus norvegicus. In words: Anti-hypertensive activity in MCT-induced pulmonary hypertension Wistar rat model assessed as reduction in mean pulmonary artery pressure at 30 mg/kg/day administered via oral gavage for 2 weeks starting from 2 weeks post MCT challenge measured post last dose. Format: functional, organism-based. The essentials:
as §3

In series [14] the test system is Rattus norvegicus. In words: Anti-hypertensive activity in MCT-induced pulmonary hypertension Wistar rat model assessed as reduction in right ventricular hypertrophy at 30 mg/kg/day administered via oral gavage for 2 weeks starting from 2 weeks post MCT challenge measured post last dose. Format: functional, organism-based. Summed up:
as §3

Series [15] has as its system Rattus norvegicus. Kind of series: Toxicity in MCT-induced pulmonary hypertension Wistar rat model assessed as change in body weight at 30 mg/kg/day administered via oral gavage for 2 weeks starting from 2 weeks post MCT challenge. The note with it: in vivo, 336 h. Format: organism-based. The essentials:
as §3

For series [16], the system named is Rattus norvegicus. In words: Toxicity in MCT-induced pulmonary hypertension Wistar rat model assessed as change in heart rate at 30 mg/kg/day administered via oral gavage for 2 weeks starting from 2 weeks post MCT challenge. The following applies: in vivo, 336 h. Format: organism-based. Summed up: as §3
The test system of series [17] is Rattus norvegicus. Kind of series: Cardiotoxicity in MCT-induced pulmonary hypertension Wistar rat model assessed as induction of cardiac fibrosis at 30 mg/kg/day administered via oral gavage for 2 weeks starting from 2 weeks post MCT challenge measured post last dose by picrosirius red staining based assay. Format: toxicity, organism-based. The note with it: in vivo, 336 h. Summed up: (§4)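 Monocrotaline rat model as above (60 mg/kg s.c.; daily gavage 30 mg/kg/day for 2 weeks starting 2 weeks post-MCT, DMSO/propylene glycol/saline vehicle). Heart sections deparaffinized and stained with Picrosirius red for collagen; collagen area fraction scored in right and left ventricle myocardium against control rats.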

Series [18] has as its system Rattus norvegicus. Kind of series: Toxicity in MCT-induced pulmonary hypertension Wistar rat model assessed as change in systemic blood pressure at 30 mg/kg/day administered via oral gavage for 2 weeks starting from 2 weeks post MCT challenge. The note with it: in vivo, 336 h. Format: organism-based. The essentials:
as §3

For series [19], the system named is Rattus norvegicus. In words: Cardioprotective activity in MCT-induced pulmonary hypertension Wistar rat model assessed as reversal of increased collagen fibers in endomysium at 30 mg/kg/day administered via oral gavage for 2 weeks starting from 2 weeks post MCT challenge measured post last dose by picrosirius red staining-based assay. Format: functional, organism-based. The essentials: as §4

The subject of series [20] is Rattus norvegicus. In words: Cardiotoxicity in MCT-induced pulmonary hypertension Wistar rat model assessed as effect on collagen area fraction in left ventricle at 30 mg/kg/day administered via oral gavage for 2 weeks starting from 2 weeks post MCT challenge measured post last dose by picrosirius red staining based assay. Format: toxicity, organism-based. The note with it: in vivo, 336 h. Summed up:
as §4

The nature of series [21]: Inhibition of cell survival in idiopathic pulmonary arterial hypertension patient derived primary pulmonary endothelial cells at 100 uM after 24 hrs by MTT assay. Format: functional. The following applies: Homo sapiens. Summed up: as §1
Series [22] is described as follows: Aqueous solubility in pH 7.4 PBS buffer at […] after 24 hrs. Format: physicochemical.
Series [23] concerns DU-145. In words: Antiproliferative activity against human DU145 cells by BrdU-incorporation based time-resolved fluorescence analysis.

Structures are written as SMILES. ≈ marks a conversion by molar mass, not a printed value. Calls of active or inactive are those of the source. The rule behind the calls is not given here.

For the molecule `Cc1ccc2oc(=S)n(Cc3ccc(Cl)cc3)c2c1`, the inhibition at 100 µM with DU-145 [1] amounted to 22%.
`Cc1ccc2oc(=S)n(Cc3cccc(F)c3)c2c1` yielded an inhibition at 100 µM in the series with DU-145 [1] of 46%.
Same read-out and setting: the result for `COc1ccc(Cn2c(=S)oc3ccc(C)cc32)cc1` reads 36%; that for `Fc1ccc2oc(=S)n(Cc3ccccc3)c2c1`, 31%; that for `Cc1ccc2c(c1)oc(=S)n2Cc1ccccc1`, 24%.
Regarding `CC(C)c1ccc2oc(=S)n(Cc3ccccc3)c2c1`, in the series with DU-145 [1], the inhibition result was “inactive”. In series [2], the Ki is 1 to 3 µM.
For the molecule `Cc1ccc2oc(=S)n(Cc3ccccc3[N+](=O)[O-])c2c1`, in the series on DU-145 [1], the inhibition at 100 µM stood at 14%.
For the molecule `Cc1ccc2oc(=O)n(Cc3ccccc3)c2c1`, the inhibition entry in the series with DU-145 [1] was “inactive”.
Still for that read-out and setting: the result for `Cc1ccc2oc(=S)n(Cc3ccccc3O)c2c1` reads “inactive”; that for `S=c1oc2ccccc2n1Cc1ccccc1`, “inactive”.
For the molecule `Cc1ccc2oc(=S)n(Cc3cccc(O)c3)c2c1`, in the series on DU-145 [1], the inhibition at 100 µM amounted to 46%. Also, the Ki in series [2] was 0.1 to 0.6 µM.
As to `Cc1ccc2oc(=S)n(Cc3ccc(F)cc3)c2c1`, 100 µM produced 25% inhibition in the series on DU-145 [1].
As for `Cc1ccc2oc(=S)n(Cc3ccc(F)c(O)c3)c2c1`, the inhibition at 100 µM with DU-145 [1] turned out to be 31%. Also, the Ki in series [2] fell in the range of 2 to 5 µM.
In the case of `FC(F)(F)c1ccc2oc(=S)n(Cc3ccccc3)c2c1`, the inhibition at 100 µM in the series with DU-145 [1] was 48%.
In the series on DU-145 [1], `Cc1ccc2oc(=S)n(Cc3cccc([N+](=O)[O-])c3)c2c1` had an inhibition at 100 µM of 24%.
Molecule `Cc1cccc(Cn2c(=S)oc3ccc(C)cc32)c1` gave an inhibition at 100 µM in the series on DU-145 [1] of 32%.
Still for that read-out and setting: the result for `COc1ccc2oc(=S)n(Cc3cccc(O)c3)c2c1` reads 16%.
On to `Cc1cccc2oc(=S)n(Cc3ccccc3)c12`, for which the inhibition result in the series with DU-145 [1] is “inactive”.
For `Cc1ccc2oc(=S)n(Cc3ccc([N+](=O)[O-])cc3)c2c1`, at 100 µM the inhibition in the series with DU-145 [1] was 13%.
Take `COc1ccccc1Cn1c(=S)oc2ccc(C)cc21`: in the series with DU-145 [1], the inhibition at 100 µM amounted to 29%.
Turning to `O=c1oc2ccc(C(F)(F)F)cc2n1Cc1ccc(F)c(O)c1`, in the series with DU-145 [1], the inhibition entry is “inactive”.
`Cc1ccc2oc(=S)n(Cc3ccccc3F)c2c1` yielded an inhibition at 100 µM in the series on DU-145 [1] of 28%.
Still for that read-out and setting: then `COc1cccc(Cn2c(=S)oc3ccc(C)cc32)c1`, with 47%; and `COC(=O)CC1CC(c2ccc(O)cc2)=NO1` (configuration not stated), with 8%.
Consider `CC(C)(C)c1ccc2oc(=S)n(Cc3ccccc3)c2c1`, for which, in the series on DU-145 [1], the inhibition entry was “inactive”.
Still for that read-out and setting: the result for `Cc1ccc2oc(=S)n(Cc3ccccc3Cl)c2c1` reads “inactive”.
With `Oc1cc(Cn2c(=S)oc3ccc(C(F)(F)F)cc32)ccc1F`, the viability at 100 µM in the series with DU-145 [3] amounted to 47.9%. Moreover, the results for the inhibition at 100 µM (in the series with DU-145 [1]; in series [21]) were 84% and 70%, respectively. In the series with DU-145 [4], this molecule gave an EC50 of 60.5 µM. In addition, the Ki in [2] was 0.3 to 1 µM. Moreover, the Activity result in the series with DU-145 [5] is “Dose-dependent effect”; in the series on DU-145 [6], 16.7%; in the series with DU-145 [7], 14.5%; in the series on DU-145 [8], 20.8%; in the series on Rattus norvegicus [15], “Non-Toxic”; in the series on Rattus norvegicus [16], “Non-Toxic”. Besides, the Activity result was “Non-Toxic” in the series with Rattus norvegicus [17], “Non-Toxic” in the series on Rattus norvegicus [18], “Non-Toxic” in the series with Rattus norvegicus [20] and “Dose-dependent effect” with DU-145 [23]. In addition, the outcome with DU-145 [9], with Rattus norvegicus [12], with Rattus norvegicus [13], with Rattus norvegicus [14] and in the series on Rattus norvegicus [19] was Active. In addition, the inhibition entry in series [10] and in series [11] was “Dose-dependent effect” in each case. The same molecule gave a solubility at 24 h in series [22] of 3 to 4 µM (≈ 1.03 to 1.37 µg/mL).
Turning to `Cc1ccc2oc(=S)n(Cc3ccccc3C)c2c1`, the inhibition result in the series on DU-145 [1] is “inactive”.
Turning to `S=c1oc2ccc(Cl)cc2n1Cc1ccccc1`, the inhibition at 100 µM with DU-145 [1] came out at 34%.
`Cc1ccc(Cn2c(=S)oc3ccc(C)cc32)cc1`: the inhibition entry in the series on DU-145 [1] is “inactive”.
With `Cc1ccc2oc(=S)n(Cc3ccccc3)c2c1`, at 100 µM the inhibition in the series on DU-145 [1] was 36%. The Ki in [2] lay in the range of 1 to 3 µM.
